Measurements reported in ChEMBL document CHEMBL4196009, “Novel vitexin-inspired scaffold against leukemia” (Eur J Med Chem, 2018).
Activity calls are given as the source filed them. No cut-off for these calls is given here.

Tests used:
SUP-B15 = test: Induction of apoptosis in human SUP-B15 cells assessed as early apoptotic cells at 10 uM after 24 hrs by Annexin V-FITC/propidium iodide staining-based flow cytometry (reference value: 0.1%); type: functional
MDA-MB-231 = test: Cell cycle arrest in human MDA-MB-231 cells assessed as accumulation at G2/M phase at 20 uM after 24 hrs by propidium iodide staining-based flow cytometry (reference value: 9.38%); type: functional
KOPN-8 [1] = test: Induction of apoptosis in human KOPN8 cells assessed as upregulation of cleaved PARP level after 3 to 24 hrs by Western blot analysis; type: functional, cell-based
Summary of the method: (§1)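 KOPN-8 cells were exposed to compound for 3 h and 24 h, with or without N-acetylcysteine added to a parallel set as antioxidant. Lysates were analysed by Western blot for cleaved PARP, Mcl-1, Ser-2-phosphorylated RNAPII CTD, cMyc, total Rb and pRb. Signals were compared against controls for dose-dependent change.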

Homo sapiens [2] = species: Homo sapiens; test: Inhibition of RNA polymerase 2 C-terminal domain phosphorylation at Ser2 residue in human KOPN8 cells after 24 hrs by Western blot analysis; type: cell-based; summary of the method: as §1
KOPN-8 [3] = test: Downregulation of total Rb expression in human KOPN8 cells after 24 hrs by Western blot analysis; type: cell-based; settings: kopn-8, 24 h
Summary of the method: (§2)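 KOPN-8 cells were treated at 10–100 µM final, with or without N-acetylcysteine co-addition, for 3 h and 24 h. Lysates were analysed by Western blot for PARP cleavage, Mcl-1, phospho-Ser2 RNAPII CTD, c-Myc, total Rb and pRb. Levels are relative to the vehicle control.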

[4] = target: T1, Retinoblastoma-associated protein (Homo sapiens) (UniProt P06400); test: Inhibition of Rb phosphorylation in human KOPN8 cells assessed as ratio of phosphorylated Rb to total Rb levels at 10 uM after 3 hrs by Western blot analysis relative to control; type: cell-based
T1 sequence (whole entry): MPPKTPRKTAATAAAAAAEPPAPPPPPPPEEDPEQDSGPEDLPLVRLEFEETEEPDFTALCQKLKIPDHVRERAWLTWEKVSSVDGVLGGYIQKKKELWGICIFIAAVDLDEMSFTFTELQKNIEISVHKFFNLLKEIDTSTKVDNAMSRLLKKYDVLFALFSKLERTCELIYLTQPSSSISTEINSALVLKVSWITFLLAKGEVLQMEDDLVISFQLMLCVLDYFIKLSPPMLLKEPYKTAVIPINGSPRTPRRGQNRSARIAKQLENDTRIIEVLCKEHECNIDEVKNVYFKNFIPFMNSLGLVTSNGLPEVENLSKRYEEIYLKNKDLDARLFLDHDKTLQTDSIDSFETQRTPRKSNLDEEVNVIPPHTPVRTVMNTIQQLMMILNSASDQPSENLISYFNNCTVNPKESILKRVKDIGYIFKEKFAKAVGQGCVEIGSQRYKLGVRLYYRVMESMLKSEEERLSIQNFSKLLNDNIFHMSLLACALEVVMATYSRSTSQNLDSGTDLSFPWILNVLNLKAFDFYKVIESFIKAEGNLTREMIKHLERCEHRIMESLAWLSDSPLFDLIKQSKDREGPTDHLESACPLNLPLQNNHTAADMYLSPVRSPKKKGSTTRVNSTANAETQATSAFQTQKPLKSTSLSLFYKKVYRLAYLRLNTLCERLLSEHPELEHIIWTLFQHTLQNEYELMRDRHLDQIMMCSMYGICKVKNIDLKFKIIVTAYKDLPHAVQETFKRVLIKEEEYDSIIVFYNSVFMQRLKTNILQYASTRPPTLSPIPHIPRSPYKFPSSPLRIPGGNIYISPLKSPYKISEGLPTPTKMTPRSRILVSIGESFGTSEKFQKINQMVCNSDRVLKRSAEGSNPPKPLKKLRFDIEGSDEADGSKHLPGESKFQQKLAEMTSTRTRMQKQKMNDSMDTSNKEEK
Summary of the method: (§3)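 KOPN-8 pre-B ALL cells were treated for 3 h and 24 h, with or without N-acetyl cysteine added to a parallel set of cells as an antioxidant/ROS quencher. Lysates were analysed by Western blot for phosphorylated Rb and total Rb. The same blots also probed PARP cleavage, Mcl-1, Ser-2-phosphorylated RNAPII CTD and cMyc.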

MCF7 = test: Induction of oxidative stress in human MCF7 cells transfected with mRuby-Mito-7 with fugene assessed as increase in intracellular total ROS levels at 50 uM measured after 1 hr by fluorimetric analysis; type: functional, cell-based
Summary of the method: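 MCF-7 cells carried an mRuby-Cox8A mitochondrial label. They were exposed to 50 of compound, alone or together with 50 of N-acetylcysteine, for 1 h. Cells were then stained with CellROX green (ex/em 485/520 nm) plus Hoechst 33342 nuclear stain. Total and mitochondrial ROS fluorescence was imaged in live cells and quantified relative to control.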

Homo sapiens [5] = species: Homo sapiens; test: Inhibition of RNA polymerase 2 C-terminal domain phosphorylation at Ser2 residue in human KOPN8 cells at 10 uM after 3 hrs by Western blot analysis relative to control; type: cell-based; summary of the method: as §1
Homo sapiens [6] = species: Homo sapiens; test: Inhibition of RNA polymerase 2 C-terminal domain phosphorylation at Ser2 residue in human KOPN8 cells at 30 uM pre-treated with NAC for 1 hr and measured after 3 hrs by Western blot analysis relative to control; type: cell-based; summary of the method: as §1
KOPN-8 [7] = test: Effect on c-Myc expression in human KOPN8 cells at 30 uM after 3 hrs by Western blot analysis relative to control; type: functional; summary of the method: as §2
KOPN-8 [8] = test: Effect on c-Myc expression in human KOPN8 cells at 100 uM pre-treated with NAC for 1 hr and measured after 3 hrs by Western blot analysis relative to control; type: functional
KOPN-8 [9] = test: Effect on c-Myc expression in human KOPN8 cells at 100 uM after 24 hrs by Western blot analysis relative to control; type: functional; summary of the method: as §2
[10] = target: T1, Retinoblastoma-associated protein (Homo sapiens); test: Inhibition of Rb phosphorylation in human KOPN8 cells assessed as ratio of phosphorylated Rb to total Rb levels at 30 uM after 3 hrs by Western blot analysis relative to control; type: cell-based; summary of the method: as §3
KOPN-8 [11] = test: Induction of apoptosis in human KOPN8 cells assessed as upregulation of cleaved PARP level at 0.5 uM pre-treated with NAC for 1 hr and measured after 3 hrs by Western blot analysis; type: functional, cell-based; summary of the method: as §1
KOPN-8 [12] = test: Induction of apoptosis in human KOPN8 cells assessed as upregulation of cleaved PARP level at 0.5 uM pre-treated with NAC for 1 hr and measured after 24 hrs by Western blot analysis; type: functional, cell-based; summary of the method: as §1
[13] = target: T1, Retinoblastoma-associated protein (Homo sapiens); test: Inhibition of Rb phosphorylation in human KOPN8 cells assessed as ratio of phosphorylated Rb to total Rb levels at 0.5 uM after 24 hrs by Western blot analysis relative to control; type: cell-based; summary of the method: as §1

Row | Activity (KOPN-8 [3]) | fold change (FC) [4] | fold change (FC) [10] | fold change (FC) [13] | SMILES | Activity (SUP-B15) [%] | Activity (MDA-MB-231) [%] | Activity (KOPN-8 [1]) | inhibition (Homo sapiens [2]) | Activity (MCF7) | fold change (FC) (Homo sapiens [5]) | fold change (FC) (Homo sapiens [6]) | fold change (FC) (KOPN-8 [7]) | fold change (FC) (KOPN-8 [8]) | fold change (FC) (KOPN-8 [9]) | Activity (KOPN-8 [11]) | Activity (KOPN-8 [12])
1 | Dose-dependent effect | 1 | 1 |  | COc1ccc(-c2c(I)c(=O)c3c(OC)cc(OC)cc3n2S(=O)(=O)c2ccc(OC)cc2)cc1 | 0.1 | 15.97 | Dose-dependent effect | Dose-dependent effect | Active | 0.7 | 0.9 | 0.6 | 0.5 | 0.1 |  | 
2 |  |  |  | 0.9 | CN(C)C(=O)c1cc2cnc(Nc3ccc(N4CCNCC4)cn3)nc2n1C1CCCC1 [RIBOCICLIB] |  |  |  |  |  |  |  |  |  |  | inactive | Active
